Data: ChEMBL document CHEMBL2390903, “Anti-tubercular agents. Part 7: a new class of diarylpyrrole-oxazolidinone conjugates as antimycobacterial agents” (Eur J Med Chem, 2013)
Converted amounts (≈) assume the structure as drawn.

The molecules below were run on Mycobacterium tuberculosis (assay: Antitubercular activity against rifampicin-resistant Mycobacterium tuberculosis assessed as growth inhibition after 2 to 3 weeks by broth microdilution method).
Type: functional
Outline: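 Primary screen of all compounds against H37Rv at a single concentration in triplicate by microplate dilution. Actives then went to MIC determination by broth microdilution against H37Rv, rifampicin-resistant and XDR-1 isolates. Plates incubated 2–3 weeks at 37 °C in a CO2 incubator. MIC read visually as absence of growth turbidity. Rifampicin and linezolid served as reference drugs.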

SMILES	MIC [µg/mL]
Cc1c(CN2CCN(c3ccc(N4C[C@H](Cn5cc(-c6cncn6C)nn5)OC4=O)cc3F)CC2)cc(-c2ccc(F)cc2F)n1-c1ccc(F)cc1	8 (≈ 11 µM)
CC(=O)NC[C@H]1CN(c2ccc(N3CCN(Cc4cc(-c5ccc(F)cc5F)n(-c5cc(F)ccc5Br)c4C)CC3)c(F)c2)C(=O)O1	8 (≈ 11.2 µM)
Cc1c(CN2CCN(c3ccc(N4C[C@H](Cn5cc(-c6ccccc6)nn5)OC4=O)cc3F)CC2)cc(-c2ccc(F)cc2F)n1-c1cc(F)ccc1Br	> 16
CC(=O)NC[C@H]1CN(c2ccc(N3CCOCC3)c(F)c2)C(=O)O1 [LINEZOLID]	2 (≈ 5.93 µM)
Cc1ccccc1-c1cc(CN2CCN(c3ccc(N4C[C@H](Cn5cc(-c6ccccn6)nn5)OC4=O)cc3F)CC2)c(C)n1-c1ccc(F)c(F)c1	4 (≈ 5.56 µM)
Cc1ccc(-c2cc(CN3CCN(c4ccc(N5C[C@H](Cn6cc(-c7ccccn7)nn6)OC5=O)cc4F)CC3)c(C)n2-c2ccc(Cl)c(Cl)c2)cc1	4 (≈ 5.32 µM)
Cc1c(CN2CCN(c3ccc(N4C[C@H](Cn5cc(-c6cncn6C)nn5)OC4=O)cc3F)CC2)cc(-c2ccc(C(C)C)cc2)n1-c1ccc(F)cc1F	8 (≈ 10.7 µM)
CO[C@H]1/C=C/O[C@@]2(C)Oc3c(C)c(O)c4c(O)c(c(/C=N/N5CCN(C)CC5)c(O)c4c3C2=O)NC(=O)/C(C)=C\C=C\[C@H](C)[C@H](O)[C@@H](C)[C@@H](O)[C@@H](C)[C@H](OC(C)=O)[C@@H]1C [RIFAMPIN]	> 128
Cc1ccccc1-c1cc(CN2CCN(c3ccc(N4C[C@H](Cn5cc(-c6cncn6C)nn5)OC4=O)cc3F)CC2)c(C)n1-c1ccc(F)cc1	4 (≈ 5.68 µM)
Cc1c(CN2CCN(c3ccc(N4C[C@H](Cn5cc(-c6ccccc6)nn5)OC4=O)cc3F)CC2)cc(-c2cccc(Cl)c2)n1-c1ccccc1F	> 16
Cc1c(CN2CCN(c3ccc(N4C[C@H](Cn5cc(-c6ccccn6)nn5)OC4=O)cc3F)CC2)cc(-c2ccc(F)cc2F)n1-c1ccc(F)cc1	8 (≈ 11.1 µM)
Cc1c(CN2CCN(c3ccc(N4C[C@H](Cn5cc(-c6ccccn6)nn5)OC4=O)cc3F)CC2)cc(-c2ccc(Cl)c(F)c2)n1-c1ccc(OC(F)(F)F)cc1	4 (≈ 4.97 µM)
Cc1cccc(-c2cn(C[C@H]3CN(c4ccc(N5CCN(Cc6cc(-c7ccccc7C)n(-c7ccc(F)cc7)c6C)CC5)c(F)c4)C(=O)O3)nn2)c1	> 16
CC(=O)NC[C@H]1CN(c2ccc(N3CCN(Cc4cc(-c5ccc(C(C)C)cc5)n(-c5ccc(F)cc5F)c4C)CC3)c(F)c2)C(=O)O1	4 (≈ 6.06 µM)
Cc1c(CN2CCN(c3ccc(N4C[C@H](Cn5cc(-c6ccccc6)nn5)OC4=O)cc3F)CC2)cc(-c2ccc(Cl)c(F)c2)n1-c1ccc(OC(F)(F)F)cc1	> 16
Cc1ccccc1-c1cc(CN2CCN(c3ccc(N4C[C@H](Cn5cc(-c6cncn6C)nn5)OC4=O)cc3F)CC2)c(C)n1-c1ccc(F)c(F)c1	8 (≈ 11.1 µM)
Cc1ccc(-c2cc(CN3CCN(c4ccc(N5C[C@H](Cn6cc(-c7ccccc7)nn6)OC5=O)cc4F)CC3)c(C)n2-c2ccc(Cl)c(Cl)c2)cc1	> 16
CC(=O)NC[C@H]1CN(c2ccc(N3CCN(Cc4cc(-c5cccc(Cl)c5)n(-c5ccccc5F)c4C)CC3)c(F)c2)C(=O)O1	8 (≈ 12.6 µM)
